Test results as given in ChEMBL document CHEMBL3045798, “Toxic reactivity of wheat (Triticum aestivum) plants to herbicide isoproturon” (J Agric Food Chem, 2008).
≈ marks a conversion by molar mass, not a printed value.

What was measured:
[1] = test system: Triticum aestivum; test: Induction of lipid peroxidation in Triticum aestivum cv. Ning 13 (wheat) seedlings assessed as increase in TBARS level in leaves grown on soils containing compound for 10 days relative to untreated control; type: organism-based; conditions: in vivo, 240 h
Method in brief: (§1)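 Seedlings grown 10 days in soil at 0–20 mg/kg. Frozen tissue (0.5 g) ground in 0.1% TCA, spun; supernatant heated 30 min in boiling water with 0.5% TBA in 20% TCA. A532 minus A600 read; TBARS calculated with ε 155 mM-1 cm-1. Mean ± SD, n = 3.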

[2] = test system: Triticum aestivum; test: Increase in POD activity in roots of Triticum aestivum cv. Ning 13 (wheat) seedlings grown on soils containing compound at 5 to 10 mg/kg for 10 days by guaiacol oxidation relative to untreated control; type: ADME, organism-based; design: dose 5-10 mg/kg; conditions: in vivo, 240 h
Method in brief: (§2)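 Crude leaf or root extract (Tris-HCl pH 7.8, EDTA, PVP; 15000g) from seedlings grown 10 days in soil with 0–20 mg/kg herbicide. Guaiacol oxidation read at 470 nm for 1 min in 100 mM potassium phosphate pH 7.0, 20 mM guaiacol, 10 mM H2O2. Mean ± SD, n = 3.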

[3] = test system: Triticum aestivum; test: Reduction in SOD activity in roots of Triticum aestivum cv. Ning 13 (wheat) seedlings grown on soils containing compound at 10 to 20 mg/kg for 10 days by PAGE method assay relative to untreated control; type: ADME, organism-based; design: dose 10-20 mg/kg; conditions: in vivo, 240 h
[4] = test system: Triticum aestivum; test: Reduction in APX activity in roots of Triticum aestivum cv. Ning 13 (wheat) seedlings grown on soils containing compound at 20 mg/kg for 10 days relative to untreated control; type: ADME, organism-based; design: dose 20 mg/kg; conditions: in vivo, 240 h
[5] = test system: Triticum aestivum; test: Induction of lipid peroxidation in Triticum aestivum cv. Ning 13 (wheat) seedlings assessed as increase in TBARS level in roots grown on soils containing compound at 2 to 20 mg/kg for 10 days relative to untreated control; type: organism-based; design: dose 2-20 mg/kg; conditions: in vivo, 240 h; method in brief: as §1
[6] = test system: Triticum aestivum; test: Reduction in SOD activity in roots of Triticum aestivum cv. Ning 13 (wheat) seedlings grown on soils containing compound at 10 to 20 mg/kg for 10 days by NBT dye reduction assay relative to untreated control; type: ADME, organism-based; design: dose 10-20 mg/kg; conditions: in vivo, 240 h
Method in brief: (§3)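 Root crude extract from 10-day seedlings in soil at 0–20 mg/kg. Inhibition of NBT photoreduction in 50 mM phosphate pH 7.8 with 10 mM methionine and riboflavin, read at 560 nm. One unit inhibits NBT photoreduction to formazan by 50%. Mean ± SD, n = 3.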

[7] = test system: Triticum aestivum; test: Reduction in CAT isoforms activity in roots of Triticum aestivum cv. Ning 13 (wheat) seedlings grown on soils containing compound at 10 to 20 mg/kg for 10 days by PAGE method assay relative to untreated control; type: ADME, organism-based; design: dose 10-20 mg/kg; conditions: in vivo, 240 h
Method in brief: (§4)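 Native PAGE, 5% stacking/10% separating gel, run at 4 °C (10 mA, then 15 mA), of tissue extracts from seedlings grown 10 days in soil at 0, 2, 3.5, 5, 10, 20 mg/kg. CAT bands: gel soaked in water 15 min, then 0.03% H2O2 25 min, washed, stained with 1% potassium ferricyanide plus 1% ferric chloride.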

[8] = test system: Triticum aestivum; test: Increase in SOD activity in roots of Triticum aestivum cv. Ning 13 (wheat) seedlings grown on soils containing compound at 2 to 10 mg/kg for 10 days by NBT dye reduction assay relative to untreated control; type: ADME, organism-based; design: dose 2-10 mg/kg; conditions: in vivo, 240 h; method in brief: as §3
[9] = test system: Triticum aestivum; test: Reduction in CAT isoforms activity in leaves of Triticum aestivum cv. Ning 13 (wheat) seedlings grown on soils containing compound at 2 to 20 mg/kg for 10 days by PAGE method assay relative to untreated control; type: ADME, organism-based; design: dose 2-20 mg/kg; conditions: in vivo, 240 h; method in brief: as §4
[10] = test system: Triticum aestivum; test: Induction of changes in GST activity in roots of Triticum aestivum cv. Ning 13 (wheat) seedlings grown on soils containing compound at 2 to 20 mg/kg for 10 days by CDNB dye based assay relative to untreated control; type: organism-based; design: dose 2-20 mg/kg; conditions: in vivo, 240 h
Method in brief: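 Tissue extract from 10-day seedlings in soil with 0–20 mg/kg. Reaction: 100 mM potassium phosphate pH 7, 1 mM GSH, 1 mM CDNB (final; added last to start). Absorbance increase at 340 nm tracked over 15 min. Mean ± SD, n = 3.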

[11] = test system: Triticum aestivum; test: Toxicity in Triticum aestivum cv. Ning 13 (wheat) seedlings assessed as reduction in shoot elongation grown on soils containing compound at 20 mg/kg for 10 days relative to untreated control; type: organism-based; design: dose 20 mg/kg; scale not given: the % may be the effect or the level left; conditions: in vivo, 240 h
Method in brief: (§5)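 Surface-sterilized seeds germinated 8 h at 25 °C, then grown 10 days (third leaf) in soil at 0, 2, 3.5, 5, 10, 20 mg/kg, watered to 60–70% water content, 12 h photoperiod, 300 µmol photons m-2 s-1, 25/20 °C. Elongation measured; dry mass after 70 °C for 72 h. Mean ± SD, n = 3.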

[12] = test system: Triticum aestivum; test: Increase in SOD activity in roots of Triticum aestivum cv. Ning 13 (wheat) seedings grown on soils containing compound at 2 to 10 mg/kg for 10 days by PAGE method assay relative to untreated control; type: ADME, organism-based; design: dose 2-10 mg/kg; conditions: in vivo, 240 h
[13] = test system: Triticum aestivum; test: Toxicity in Triticum aestivum cv. Ning 13 (wheat) seedlings assessed as reduction in root length grown on soils containing compound at 20 mg/kg for 10 days relative to untreated control; type: organism-based; design: dose 20 mg/kg; scale not given: the % may be the effect or the level left; conditions: in vivo, 240 h; method in brief: as §5
[14] = test system: Triticum aestivum; test: Reduction in CAT activity in leaves of Triticum aestivum cv. Ning 13 (wheat) seedlings grown on soils containing compound at 2 to 20 mg/kg for 10 days by H2O2 consumption assay relative to untreated control; type: ADME, organism-based; design: dose 2-20 mg/kg; conditions: in vivo, 240 h
[15] = test system: Triticum aestivum; test: Increase in POD activity in leaves of Triticum aestivum cv. Ning 13 (wheat) seedlings grown on soils containing compound at 5 to 10 mg/kg for 10 days by guaiacol oxidation relative to untreated control; type: ADME, organism-based; design: dose 5-10 mg/kg; conditions: in vivo, 240 h; method in brief: as §2
[16] = test system: Triticum aestivum; test: Toxicity in Triticum aestivum cv. Ning 13 (wheat) seedlings assessed as inhibition of shoot growth measured as dry weight grown on soils containing compound at 2 to 20 mg/kg for 10 days; type: organism-based; design: dose 2-20 mg/kg; conditions: in vivo, 240 h; method in brief: as §5
[17] = test system: Triticum aestivum; test: Reduction in SOD activity in shoots of Triticum aestivum cv. Ning 13 (wheat) seedlings grown on soils containing compound at 10 to 20 mg/kg for 10 days by PAGE method assay relative to untreated control; type: ADME, organism-based; design: dose 10-20 mg/kg; conditions: in vivo, 240 h
[18] = test system: Triticum aestivum; test: Increase in APX activity in leaves of Triticum aestivum cv. Ning 13 (wheat) seedlings grown on soils containing compound at 5 to 10 mg/kg for 10 days relative to untreated control; type: ADME, organism-based; design: dose 5-10 mg/kg; conditions: in vivo, 240 h
[19] = test system: Triticum aestivum; test: Increase in CAT isoforms activity in roots of Triticum aestivum cv. Ning 13 (wheat) seedlings grown on soils containing compound at 2 to 5 mg/kg for 10 days by PAGE method assay relative to untreated control; type: ADME, organism-based; design: dose 2-5 mg/kg; conditions: in vivo, 240 h; method in brief: as §4
[20] = test system: Triticum aestivum; test: Induction of changes in GST activity in leaves of Triticum aestivum cv. Ning 13 (wheat) seedlings grown on soils containing compound at 2 to 20 mg/kg for 10 days by CDNB dye based assay relative to untreated control; type: organism-based; design: dose 2-20 mg/kg; conditions: in vivo, 240 h
[21] = test system: Triticum aestivum; test: Reduction in POD activity in roots of Triticum aestivum cv. Ning 13 (wheat) seedlings grown on soils containing compound at 20 mg/kg for 10 days by guaiacol oxidation relative to untreated control; type: ADME, organism-based; design: dose 20 mg/kg; conditions: in vivo, 240 h; method in brief: as §2
[22] = test system: Triticum aestivum; test: Increase in CAT activity in roots of Triticum aestivum cv. Ning 13 (wheat) seedlings grown on soils containing compound at 2 to 5 mg/kg for 10 days by H2O2 consumption assay relative to untreated control; type: ADME, organism-based; design: dose 2-5 mg/kg; conditions: in vivo, 240 h
[23] = test system: Triticum aestivum; test: Increase in APX activity in roots of Triticum aestivum cv. Ning 13 (wheat) seedlings grown on soils containing compound at 5 to 10 mg/kg for 10 days relative to untreated control; type: ADME, organism-based; design: dose 5-10 mg/kg; conditions: in vivo, 240 h
[24] = test system: Triticum aestivum; test: Increase in POD isoforms 1 to 5 activity in roots of Triticum aestivum cv. Ning 13 (wheat) seedlings grown on soils containing compound at 3.5 to 10 mg/kg for 10 days by PAGE method assay relative to untreated control; type: ADME, organism-based; design: dose 3.5-10 mg/kg; conditions: in vivo, 240 h
[25] = test system: Triticum aestivum; test: Induction of lipid peroxidation in Triticum aestivum cv. Ning 13 (wheat) seedlings assessed as increase in TBARS level in leaves grown on soils containing compound at 10 mg/kg for 10 days relative to untreated control; type: organism-based; design: dose 10 mg/kg; conditions: in vivo, 240 h
Method in brief: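 Wheat seeds surface-sterilized (5% hypochlorite, 10 min), germinated 8 h at 25 °C, sown in sieved field soil spiked with herbicide (0–20 mg/kg), watered to 60–70% water content, grown 10 days (12 h photoperiod, 25/20 °C). Fresh leaf (0.5 g) ground in 0.1% TCA, supernatant boiled 30 min with 0.5% TBA in 20% TCA; A532 minus A600, ε 155 mM-1 cm-1; n=3.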

[26] = test system: Triticum aestivum; test: Increase in SOD activity in shoots of Triticum aestivum cv. Ning 13 (wheat) seedlings grown on soils containing compound at 2 to 10 mg/kg for 10 days by PAGE method assay relative to untreated control; type: ADME, organism-based; design: dose 2-10 mg/kg; conditions: in vivo, 240 h
[27] = test system: Triticum aestivum; test: Reduction in CAT activity in roots of Triticum aestivum cv. Ning 13 (wheat) seedlings grown on soils containing compound at 10 to 20 mg/kg for 10 days by H2O2 consumption assay relative to untreated control; type: ADME, organism-based; design: dose 10-20 mg/kg; conditions: in vivo, 240 h
[28] = test system: Triticum aestivum; test: Reduction in APX activity in leaves of Triticum aestivum cv. Ning 13 (wheat) seedlings grown on soils containing compound at 20 mg/kg for 10 days relative to untreated control; type: ADME, organism-based; design: dose 20 mg/kg; conditions: in vivo, 240 h
[29] = Solubility in water at 20 degC; type: physicochemical
[30] = test system: Triticum aestivum; test: Reduction in POD activity in leaves of Triticum aestivum cv. Ning 13 (wheat) seedlings grown on soils containing compound at 20 mg/kg for 10 days by guaiacol oxidation relative to untreated control; type: ADME, organism-based; design: dose 20 mg/kg; conditions: in vivo, 240 h; method in brief: as §2
[31] = test system: Triticum aestivum; test: Toxicity in Triticum aestivum cv. Ning 13 (wheat) seedlings assessed as reduction in chlorophyll content in leaves grown on soils containing compound at 2 mg/kg for 10 days relative to untreated control; type: organism-based; design: dose 2 mg/kg; scale not given: the % may be the effect or the level left; conditions: in vivo, 240 h
Method in brief: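 Fresh leaf (0.1 g) from 10-day seedlings in spiked soil extracted in 80% acetone (pH 7.8, phosphate), spun 500g 10 min. Total chlorophyll calculated spectrophotometrically. Mean ± SD, n = 3.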

CC(C)c1ccc(NC(=O)N(C)C)cc1 [ISOPROTURON]
Activity [1]: Dose-dependent effect | Activity [2]: Toxic | Activity [3]: Toxic | Activity [4]: Toxic | Activity [5]: Non-toxic | Activity [6]: Toxic | Activity [7]: Toxic | Activity [8]: Dose-dependent effect | Activity [9]: Dose-dependent effect | Activity [10]: Toxic | Activity [11]: 32% | Activity [12]: Toxic | Activity [13]: 44% | Activity [14]: Dose-dependent effect | Activity [15]: Toxic | Activity [16]: Toxic | Activity [17]: Toxic | Activity [18]: Toxic | Activity [19]: Toxic | Activity [20]: Toxic | Activity [21]: Toxic | Activity [22]: Toxic | Activity [23]: Toxic | Activity [24]: Toxic | fold change (FC) [25]: > 2 | Activity [26]: Toxic | Activity [27]: Toxic | Activity [28]: Toxic | solubility [29]: 55 µg/mL (≈ 267 µM) | Activity [30]: Toxic | Activity [31]: 11%
